Assay results reported in ChEMBL document CHEMBL5058577, “EUbOPEN Chemogenomics Library 2 (Multiplex)” (2022).

Tested on: U2OS
Test: Multiplex assay against U2OS
Type: toxicity, cell-based
Settings: human
Method in brief: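 Imaging took place on a CQ1 microscope at 37°C and 5% CO2 once compound had been added to live cells stained at seeding with Hoechst33342, BioTracker Green Microtubule Cytoskeleton Dye, MitoTracker Red and Annexin V Alexa Fluor 680. CellPathfinder machine-learning gating classed cells as Hoechst high-intensity objects or normal cells, classed normal cells as having healthy, pyknosed or fragmented nuclei, and classed pyknosed cells as mitotic or apoptotic. Tubulin, mitochondrial-mass and membrane-permeability phenotypes are per cents of the healthy-nucleus cells.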

[1] = 12 h, 1 µM, compound concentration 1 uM, replicate 1
[2] = 12 h, 1 µM, compound concentration 1 uM, replicate 2
[3] = 12 h, 10 µM, compound concentration 10 uM, replicate 1
[4] = 12 h, 10 µM, compound concentration 10 uM, replicate 2
[5] = 24 h, 1 µM, compound concentration 1 uM, replicate 1
[6] = 24 h, 1 µM, compound concentration 1 uM, replicate 2
[7] = 24 h, 10 µM, compound concentration 10 uM, replicate 1
[8] = 24 h, 10 µM, compound concentration 10 uM, replicate 2
[9] = 48 h, 1 µM, compound concentration 1 uM, replicate 1
[10] = 48 h, 1 µM, compound concentration 1 uM, replicate 2
[11] = 48 h, 10 µM, compound concentration 10 uM, replicate 1
[12] = 48 h, 10 µM, compound concentration 10 uM, replicate 2

Cc1cc(NC(=O)NCCN2CCC(O)(Cc3ccccc3)CC2)c2ccccc2n1 [PALOSURAN]
Population Apoptotic (%) [1]: 80%
Population Fragmented Nuclei (%) [1]: 27%
Population Healthy Nuclei (%) [1]: 65%
Population Hoechst High Intensity Objects (%) [1]: 1%
Population Membrane Permeable-Phenotype (%) [1]: 4%
Population Mitochondria Different-Phenotype (%) [1]: 2%
Population Mitotic Cells (%) [1]: 20%
Population Normal (%) [1]: 98%
Population Pyknosed Nuclei (%) [1]: 6%
Population Tubulin-Different-Phenotype (%) [1]: 1%
Total Cell Count [1]: 220
Population Apoptotic (%) [2]: 71%
Population Fragmented Nuclei (%) [2]: 19%
Population Healthy Nuclei (%) [2]: 71%
Population Hoechst High Intensity Objects (%) [2]: 0%
Population Membrane Permeable-Phenotype (%) [2]: 2%
Population Mitochondria Different-Phenotype (%) [2]: 0%
Population Mitotic Cells (%) [2]: 28%
Population Normal (%) [2]: 100%
Population Pyknosed Nuclei (%) [2]: 9%
Total Cell Count [2]: 145
Population Apoptotic (%) [3]: 72%
Population Fragmented Nuclei (%) [3]: 30%
Population Healthy Nuclei (%) [3]: 59%
Population Hoechst High Intensity Objects (%) [3]: 3%
Population Membrane Permeable-Phenotype (%) [3]: 6%
Population Mitochondria Different-Phenotype (%) [3]: 1%
Population Mitotic Cells (%) [3]: 28%
Population Normal (%) [3]: 96%
Population Pyknosed Nuclei (%) [3]: 9%
Population Tubulin-Different-Phenotype (%) [3]: 1%
Total Cell Count [3]: 266
Population Apoptotic (%) [4]: 66%
Population Fragmented Nuclei (%) [4]: 17%
Population Healthy Nuclei (%) [4]: 70%
Population Membrane Permeable-Phenotype (%) [4]: 12%
Population Mitochondria Different-Phenotype (%) [4]: 2%
Population Mitotic Cells (%) [4]: 33%
Population Pyknosed Nuclei (%) [4]: 11%
Population Tubulin-Different-Phenotype (%) [4]: 8%
Total Cell Count [4]: 107
Population Apoptotic (%) [5]: 94%
Population Fragmented Nuclei (%) [5]: 26%
Population Healthy Nuclei (%) [5]: 66%
Population Hoechst High Intensity Objects (%) [5]: 1%
Population Membrane Permeable-Phenotype (%) [5]: 3%
Population Mitochondria Different-Phenotype (%) [5]: 3%
Population Mitotic Cells (%) [5]: 5%
Population Normal (%) [5]: 98%
Population Pyknosed Nuclei (%) [5]: 6%
Population Tubulin-Different-Phenotype (%) [5]: 2%
Total Cell Count [5]: 276
Population Apoptotic (%) [6]: 66%
Population Fragmented Nuclei (%) [6]: 17%
Population Healthy Nuclei (%) [6]: 74%
Population Membrane Permeable-Phenotype (%) [6]: 7%
Population Mitochondria Different-Phenotype (%) [6]: 7%
Population Mitotic Cells (%) [6]: 33%
Population Pyknosed Nuclei (%) [6]: 8%
Population Tubulin-Different-Phenotype (%) [6]: 3%
Total Cell Count [6]: 173
Population Apoptotic (%) [7]: 92%
Population Fragmented Nuclei (%) [7]: 26%
Population Healthy Nuclei (%) [7]: 65%
Population Hoechst High Intensity Objects (%) [7]: 3%
Population Membrane Permeable-Phenotype (%) [7]: 4%
Population Mitochondria Different-Phenotype (%) [7]: 0%
Population Mitotic Cells (%) [7]: 8%
Population Normal (%) [7]: 96%
Population Pyknosed Nuclei (%) [7]: 8%
Population Tubulin-Different-Phenotype (%) [7]: 2%
Total Cell Count [7]: 297
Population Apoptotic (%) [8]: 75%
Population Fragmented Nuclei (%) [8]: 19%
Population Healthy Nuclei (%) [8]: 74%
Population Membrane Permeable-Phenotype (%) [8]: 11%
Population Mitochondria Different-Phenotype (%) [8]: 1%
Population Mitotic Cells (%) [8]: 25%
Population Pyknosed Nuclei (%) [8]: 6%
Population Tubulin-Different-Phenotype (%) [8]: 5%
Total Cell Count [8]: 129
Population Apoptotic (%) [9]: 96%
Population Fragmented Nuclei (%) [9]: 25%
Population Healthy Nuclei (%) [9]: 68%
Population Hoechst High Intensity Objects (%) [9]: 1%
Population Membrane Permeable-Phenotype (%) [9]: 5%
Population Mitochondria Different-Phenotype (%) [9]: 3%
Population Mitotic Cells (%) [9]: 3%
Population Normal (%) [9]: 98%
Population Pyknosed Nuclei (%) [9]: 6%
Population Tubulin-Different-Phenotype (%) [9]: 3%
Total Cell Count [9]: 411
Population Apoptotic (%) [10]: 84%
Population Fragmented Nuclei (%) [10]: 15%
Population Healthy Nuclei (%) [10]: 73%
Population Hoechst High Intensity Objects (%) [10]: 3%
Population Membrane Permeable-Phenotype (%) [10]: 7%
Population Mitochondria Different-Phenotype (%) [10]: 5%
Population Mitotic Cells (%) [10]: 16%
Population Normal (%) [10]: 97%
Population Pyknosed Nuclei (%) [10]: 11%
Population Tubulin-Different-Phenotype (%) [10]: 4%
Total Cell Count [10]: 233
Population Apoptotic (%) [11]: 97%
Population Fragmented Nuclei (%) [11]: 20%
Population Healthy Nuclei (%) [11]: 70%
Population Hoechst High Intensity Objects (%) [11]: 1%
Population Membrane Permeable-Phenotype (%) [11]: 5%
Population Mitochondria Different-Phenotype (%) [11]: 2%
Population Mitotic Cells (%) [11]: 2%
Population Normal (%) [11]: 98%
Population Pyknosed Nuclei (%) [11]: 9%
Population Tubulin-Different-Phenotype (%) [11]: 2%
Total Cell Count [11]: 421
Population Apoptotic (%) [12]: 89%
Population Fragmented Nuclei (%) [12]: 16%
Population Healthy Nuclei (%) [12]: 72%
Population Membrane Permeable-Phenotype (%) [12]: 7%
Population Mitochondria Different-Phenotype (%) [12]: 4%
Population Mitotic Cells (%) [12]: 10%
Population Pyknosed Nuclei (%) [12]: 10%
Population Tubulin-Different-Phenotype (%) [12]: 1%
Total Cell Count [12]: 180

Cc1cc(-c2ccc3c(c2)CC[C@H]3N2CC3(CCN(C(=O)Cc4cn5cc(C)sc5n4)CC3)C2)ncn1 [PF-5190457]
Population Apoptotic (%) [1]: 82%
Population Fragmented Nuclei (%) [1]: 24%
Population Healthy Nuclei (%) [1]: 65%
Population Hoechst High Intensity Objects (%) [1]: 1%
Population Membrane Permeable-Phenotype (%) [1]: 7%
Population Mitochondria Different-Phenotype (%) [1]: 3%
Population Mitotic Cells (%) [1]: 17%
Population Normal (%) [1]: 98%
Population Pyknosed Nuclei (%) [1]: 9%
Population Tubulin-Different-Phenotype (%) [1]: 4%
Total Cell Count [1]: 239
Population Apoptotic (%) [2]: 63%
Population Fragmented Nuclei (%) [2]: 21%
Population Healthy Nuclei (%) [2]: 66%
Population Hoechst High Intensity Objects (%) [2]: 0%
Population Membrane Permeable-Phenotype (%) [2]: 4%
Population Mitotic Cells (%) [2]: 36%
Population Normal (%) [2]: 100%
Population Pyknosed Nuclei (%) [2]: 11%
Population Tubulin-Different-Phenotype (%) [2]: 3%
Total Cell Count [2]: 93
Population Apoptotic (%) [3]: 61%
Population Fragmented Nuclei (%) [3]: 18%
Population Healthy Nuclei (%) [3]: 66%
Population Hoechst High Intensity Objects (%) [3]: 2%
Population Membrane Permeable-Phenotype (%) [3]: 7%
Population Mitochondria Different-Phenotype (%) [3]: 5%
Population Mitotic Cells (%) [3]: 38%
Population Normal (%) [3]: 97%
Population Pyknosed Nuclei (%) [3]: 14%
Population Tubulin-Different-Phenotype (%) [3]: 5%
Total Cell Count [3]: 238
Population Apoptotic (%) [4]: 71%
Population Fragmented Nuclei (%) [4]: 14%
Population Healthy Nuclei (%) [4]: 74%
Population Hoechst High Intensity Objects (%) [4]: 1%
Population Membrane Permeable-Phenotype (%) [4]: 8%
Population Mitochondria Different-Phenotype (%) [4]: 10%
Population Mitotic Cells (%) [4]: 28%
Population Normal (%) [4]: 98%
Population Pyknosed Nuclei (%) [4]: 11%
Population Tubulin-Different-Phenotype (%) [4]: 6%
Total Cell Count [4]: 126
Population Apoptotic (%) [5]: 69%
Population Fragmented Nuclei (%) [5]: 25%
Population Healthy Nuclei (%) [5]: 66%
Population Hoechst High Intensity Objects (%) [5]: 1%
Population Membrane Permeable-Phenotype (%) [5]: 8%
Population Mitochondria Different-Phenotype (%) [5]: 3%
Population Mitotic Cells (%) [5]: 30%
Population Normal (%) [5]: 98%
Population Pyknosed Nuclei (%) [5]: 8%
Population Tubulin-Different-Phenotype (%) [5]: 5%
Total Cell Count [5]: 282
Population Apoptotic (%) [6]: 33%
Population Fragmented Nuclei (%) [6]: 21%
Population Healthy Nuclei (%) [6]: 76%
Population Hoechst High Intensity Objects (%) [6]: 0%
Population Membrane Permeable-Phenotype (%) [6]: 6%
Population Mitochondria Different-Phenotype (%) [6]: 1%
Population Mitotic Cells (%) [6]: 66%
Population Normal (%) [6]: 99%
Population Pyknosed Nuclei (%) [6]: 2%
Population Tubulin-Different-Phenotype (%) [6]: 2%
Total Cell Count [6]: 126
Population Apoptotic (%) [7]: 67%
Population Fragmented Nuclei (%) [7]: 18%
Population Healthy Nuclei (%) [7]: 72%
Population Hoechst High Intensity Objects (%) [7]: 2%
Population Membrane Permeable-Phenotype (%) [7]: 3%
Population Mitochondria Different-Phenotype (%) [7]: 0%
Population Mitotic Cells (%) [7]: 32%
Population Normal (%) [7]: 97%
Population Pyknosed Nuclei (%) [7]: 9%
Population Tubulin-Different-Phenotype (%) [7]: 1%
Total Cell Count [7]: 295
Population Apoptotic (%) [8]: 84%
Population Healthy Nuclei (%) [8]: 69%
Population Hoechst High Intensity Objects (%) [8]: 1%
Population Membrane Permeable-Phenotype (%) [8]: 11%
Population Mitochondria Different-Phenotype (%) [8]: 8%
Population Mitotic Cells (%) [8]: 15%
Population Normal (%) [8]: 98%
Population Pyknosed Nuclei (%) [8]: 12%
Population Tubulin-Different-Phenotype (%) [8]: 4%
Total Cell Count [8]: 154
Population Apoptotic (%) [9]: 84%
Population Fragmented Nuclei (%) [9]: 20%
Population Healthy Nuclei (%) [9]: 71%
Population Hoechst High Intensity Objects (%) [9]: 0%
Population Membrane Permeable-Phenotype (%) [9]: 7%
Population Mitochondria Different-Phenotype (%) [9]: 4%
Population Mitotic Cells (%) [9]: 15%
Population Normal (%) [9]: 99%
Population Pyknosed Nuclei (%) [9]: 8%
Population Tubulin-Different-Phenotype (%) [9]: 4%
Total Cell Count [9]: 402
Population Apoptotic (%) [10]: 66%
Population Fragmented Nuclei (%) [10]: 16%
Population Healthy Nuclei (%) [10]: 78%
Population Hoechst High Intensity Objects (%) [10]: 2%
Population Membrane Permeable-Phenotype (%) [10]: 4%
Population Mitochondria Different-Phenotype (%) [10]: 2%
Population Mitotic Cells (%) [10]: 33%
Population Normal (%) [10]: 97%
Population Pyknosed Nuclei (%) [10]: 5%
Population Tubulin-Different-Phenotype (%) [10]: 2%
Total Cell Count [10]: 184
Population Apoptotic (%) [11]: 74%
Population Fragmented Nuclei (%) [11]: 16%
Population Healthy Nuclei (%) [11]: 71%
Population Hoechst High Intensity Objects (%) [11]: 3%
Population Membrane Permeable-Phenotype (%) [11]: 5%
Population Mitochondria Different-Phenotype (%) [11]: 2%
Population Mitotic Cells (%) [11]: 25%
Population Normal (%) [11]: 96%
Population Pyknosed Nuclei (%) [11]: 12%
Population Tubulin-Different-Phenotype (%) [11]: 3%
Total Cell Count [11]: 389
Population Apoptotic (%) [12]: 76%
Population Fragmented Nuclei (%) [12]: 18%
Population Membrane Permeable-Phenotype (%) [12]: 11%
Population Mitochondria Different-Phenotype (%) [12]: 6%
Population Mitotic Cells (%) [12]: 23%
Population Pyknosed Nuclei (%) [12]: 10%
Population Tubulin-Different-Phenotype (%) [12]: 4%
Total Cell Count [12]: 217
